# Assay results published in ChEMBL document CHEMBL1123888, “Aldosterone antagonists. 2. Synthesis and biological activities of 11,12-dehydropregnane derivatives” (J Med Chem, 1987).
# Calls of active or inactive are those of the source. The calls are words filed in the database; no cut-off is given here.
# How the values were obtained:
# [1] = molecular target: T1, Androgen receptor (Rattus norvegicus) (UniProt P15207); test: Relative binding affinity against Androgen receptor in Male Sprague-Dawley rats
# T1 sequence (whole entry): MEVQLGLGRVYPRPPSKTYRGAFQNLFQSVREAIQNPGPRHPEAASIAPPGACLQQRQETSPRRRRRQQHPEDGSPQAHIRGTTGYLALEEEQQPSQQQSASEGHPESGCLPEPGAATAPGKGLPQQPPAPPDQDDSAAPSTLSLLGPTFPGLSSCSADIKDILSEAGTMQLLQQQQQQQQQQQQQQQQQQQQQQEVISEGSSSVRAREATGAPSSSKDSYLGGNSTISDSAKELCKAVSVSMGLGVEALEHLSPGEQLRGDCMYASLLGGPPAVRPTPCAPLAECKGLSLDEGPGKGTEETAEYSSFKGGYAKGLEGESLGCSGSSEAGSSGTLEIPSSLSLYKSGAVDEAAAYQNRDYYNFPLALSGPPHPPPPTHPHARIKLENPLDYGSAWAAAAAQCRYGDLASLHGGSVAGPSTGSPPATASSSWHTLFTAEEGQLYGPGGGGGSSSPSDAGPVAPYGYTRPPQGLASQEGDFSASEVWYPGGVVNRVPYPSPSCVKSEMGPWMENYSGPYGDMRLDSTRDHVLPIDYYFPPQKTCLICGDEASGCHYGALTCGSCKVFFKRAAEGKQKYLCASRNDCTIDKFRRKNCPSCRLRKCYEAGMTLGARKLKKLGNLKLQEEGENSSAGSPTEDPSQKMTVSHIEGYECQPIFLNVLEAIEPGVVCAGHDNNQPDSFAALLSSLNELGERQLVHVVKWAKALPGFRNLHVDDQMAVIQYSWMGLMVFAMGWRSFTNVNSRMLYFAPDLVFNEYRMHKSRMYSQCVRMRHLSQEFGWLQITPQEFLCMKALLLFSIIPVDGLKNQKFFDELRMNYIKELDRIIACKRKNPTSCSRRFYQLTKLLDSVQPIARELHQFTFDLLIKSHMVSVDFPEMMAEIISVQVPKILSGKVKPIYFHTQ
# Method in brief: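 Rat ventral prostate cytosol from 4-8-week-old rats castrated 1 day earlier. Incubated with various competitor concentrations and about 1 nM [3H]DHT or [3H]methyltrienolone for 16-20 h at 0 °C. Bound and free steroid separated by dextran-coated charcoal.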
# [2] = molecular target: T1, Androgen receptor (Rattus norvegicus); test: In vivo relative androgenic activity in Male Sprague-Dawley rats; assay type: functional, organism-based
# [3] = molecular target: T2, Mineralocorticoid receptor (Rattus norvegicus) (UniProt P22199); test: Antagonist activity against Mineralocorticoid receptor was determined after subcutaneous administration in Male Sprague Dawley rats; assay type: functional, organism-based
# T2 sequence (whole entry): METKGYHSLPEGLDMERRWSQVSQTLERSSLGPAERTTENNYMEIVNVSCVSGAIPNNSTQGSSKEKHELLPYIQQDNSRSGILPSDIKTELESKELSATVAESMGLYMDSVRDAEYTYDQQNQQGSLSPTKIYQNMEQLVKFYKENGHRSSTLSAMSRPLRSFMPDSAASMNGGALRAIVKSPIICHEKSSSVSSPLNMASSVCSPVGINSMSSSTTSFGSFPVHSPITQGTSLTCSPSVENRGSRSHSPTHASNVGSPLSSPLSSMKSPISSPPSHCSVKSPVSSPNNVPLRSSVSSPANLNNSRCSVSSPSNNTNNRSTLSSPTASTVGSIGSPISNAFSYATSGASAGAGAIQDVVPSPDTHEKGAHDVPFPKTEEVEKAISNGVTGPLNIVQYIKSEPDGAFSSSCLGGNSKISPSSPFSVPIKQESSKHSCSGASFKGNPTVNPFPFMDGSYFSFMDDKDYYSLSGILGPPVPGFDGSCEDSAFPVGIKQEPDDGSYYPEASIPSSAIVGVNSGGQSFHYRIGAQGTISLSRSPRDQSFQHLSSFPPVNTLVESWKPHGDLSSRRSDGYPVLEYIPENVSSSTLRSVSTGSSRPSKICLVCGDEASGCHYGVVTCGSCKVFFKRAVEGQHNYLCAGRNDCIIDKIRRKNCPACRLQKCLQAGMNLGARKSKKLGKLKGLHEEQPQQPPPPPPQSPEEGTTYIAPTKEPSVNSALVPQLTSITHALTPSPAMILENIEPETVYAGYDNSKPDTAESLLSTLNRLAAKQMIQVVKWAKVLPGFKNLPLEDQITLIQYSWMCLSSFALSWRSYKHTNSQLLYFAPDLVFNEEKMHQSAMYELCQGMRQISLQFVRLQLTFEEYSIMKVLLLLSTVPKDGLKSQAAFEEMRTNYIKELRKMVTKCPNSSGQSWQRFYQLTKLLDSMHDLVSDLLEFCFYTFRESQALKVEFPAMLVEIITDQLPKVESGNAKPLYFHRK
# Method in brief: (§1)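 Male rats were bilaterally adrenalectomized (bioassay modified from Kagawa). Ald (1 µg/kg) was given sc, immediately followed by test compound in sesame oil sc or orally. Urine was collected from 2 to 6 h after steroid. Potency came from the urinary Na/K ratio of sample versus control, with 95% confidence limits.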
# [4] = molecular target: T2, Mineralocorticoid receptor (Rattus norvegicus); test: Relative binding affinity to the rat mineralocorticoid receptor determined in rat renal cytosol using [3]Ald as ligand
# Method in brief: (§2)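 Renal cytosol came from male Sprague-Dawley rats (4-8 weeks) adrenalectomized bilaterally 1 or 2 days earlier. It was incubated with various competitor concentrations and about 1 nM [3H]Ald for 42-48 h at 0 °C or 100-120 min at 25 °C. Bound and free steroid were separated by DCC.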
# [5] = molecular target: T3, Progesterone receptor (Rattus norvegicus) (UniProt Q63449); test: Relative binding affinity against progesterone receptor determined in rat […] cytosol using [3H]DHT as ligand
# T3 sequence (whole entry): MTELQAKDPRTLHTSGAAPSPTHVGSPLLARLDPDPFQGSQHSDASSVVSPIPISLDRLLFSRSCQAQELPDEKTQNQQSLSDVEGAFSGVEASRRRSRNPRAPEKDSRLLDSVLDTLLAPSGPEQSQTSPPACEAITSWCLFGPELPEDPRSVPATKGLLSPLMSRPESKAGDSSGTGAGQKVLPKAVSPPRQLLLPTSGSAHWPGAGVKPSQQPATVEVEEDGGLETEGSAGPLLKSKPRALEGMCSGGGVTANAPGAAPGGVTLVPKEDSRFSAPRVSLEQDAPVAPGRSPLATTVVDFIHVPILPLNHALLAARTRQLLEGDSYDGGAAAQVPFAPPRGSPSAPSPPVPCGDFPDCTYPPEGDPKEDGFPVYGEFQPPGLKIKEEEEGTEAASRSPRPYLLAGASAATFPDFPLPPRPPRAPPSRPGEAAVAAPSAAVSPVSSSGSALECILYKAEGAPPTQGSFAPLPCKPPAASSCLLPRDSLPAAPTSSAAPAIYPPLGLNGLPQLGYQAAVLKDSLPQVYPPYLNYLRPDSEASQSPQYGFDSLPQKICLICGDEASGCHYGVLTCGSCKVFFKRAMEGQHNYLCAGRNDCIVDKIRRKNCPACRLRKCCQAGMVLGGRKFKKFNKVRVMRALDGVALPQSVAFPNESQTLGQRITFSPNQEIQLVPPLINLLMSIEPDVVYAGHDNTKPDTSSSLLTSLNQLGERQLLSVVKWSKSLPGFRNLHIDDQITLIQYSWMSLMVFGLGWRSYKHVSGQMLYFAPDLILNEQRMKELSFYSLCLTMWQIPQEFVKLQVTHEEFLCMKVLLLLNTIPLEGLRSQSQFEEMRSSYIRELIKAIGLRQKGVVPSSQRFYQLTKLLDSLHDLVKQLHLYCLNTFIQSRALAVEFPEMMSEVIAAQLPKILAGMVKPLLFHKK
# [6] = molecular target: T2, Mineralocorticoid receptor (Rattus norvegicus); test: Antagonist activity against Mineralocorticoid receptor after subcutaneous administration in Male Sprague Dawley rats; (+) =positive; assay type: functional, organism-based; conditions: filed as antagonist; method in brief: as §1
# [7] = molecular target: T2, Mineralocorticoid receptor (Rattus norvegicus); test: Antagonist activity against Mineralocorticoid receptor after oral administration in Male Sprague Dawley rats; (+) =positive; assay type: functional, organism-based; conditions: filed as antagonist; method in brief: as §1
# [8] = molecular target: T2, Mineralocorticoid receptor (Rattus norvegicus); test: Relative anti-mineralocorticoid potency compared to Spironolactone after oral administration; assay type: functional, organism-based; method in brief: as §1
# [9] = molecular target: T2, Mineralocorticoid receptor (Rattus norvegicus); test: Relative binding affinity against mineralocorticoid receptor determined in rat renal cytosol using [3]Ald as ligand; method in brief: as §2
# [10] = molecular target: T3, Progesterone receptor (Rattus norvegicus); test: Relative binding affinity against progesterone receptor in […]
# [11] = molecular target: T3, Progesterone receptor (Rattus norvegicus); test: In vivo relative Progestational activity in Male Sprague-Dawley rats was determined.; assay type: functional, organism-based
# [12] = molecular target: T2, Mineralocorticoid receptor (Rattus norvegicus); test: Antagonist activity against Mineralocorticoid receptor after oral administration in Male Sprague Dawley rats; (-) = negative; assay type: functional, organism-based; method in brief: as §1
# [13] = molecular target: T2, Mineralocorticoid receptor (Rattus norvegicus); test: Antagonist activity against Mineralocorticoid receptor after po administration in Male Sprague Dawley rats; (-) = negative; assay type: functional, organism-based; method in brief: as §1
# [14] = species on record: Rattus norvegicus; test: Displacement of [3H]promegestone from progestin receptor of rat uterine cytosol at 0 degree Centigrade
# Method in brief: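 Uteri from estradiol-primed rats supplied the cytosol. It was incubated with various competitor concentrations and about 1 nM [3H]promegestone for 16-20 h at 0 °C. Bound and free steroid were separated by DCC. RBA (progesterone = 100%) = 100 × ratio of the 50%-inhibition concentrations of standard and competitor.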
# [15] = molecular target: T2, Mineralocorticoid receptor (Rattus norvegicus); test: Displacement of [3]Aldosterone from mineralocorticoid receptor of rat renal cytosol at 0 degree Centigrade; method in brief: as §2
# [16] = molecular target: T2, Mineralocorticoid receptor (Rattus norvegicus); test: Agonist activity against Mineralocorticoid receptor was determined after subcutaneous administration in Male Sprague Dawley rats; (+) =positive; assay type: functional, organism-based; conditions: filed as agonist
smiles,measurement,setting,value
CC12C=CC3C(CCC4CC(=O)CCC43C)C1CCC2O (stereo not given),relative binding affinity (RBA),[1],81
same,Relative activity,[2],1
CC(=O)S[C@@H]1CC2=CC(=O)C=CC2(C)C2C=CC3(C)C(CC[C@@]34CCC(=O)O4)C21 (stereo not given in full),Activity,[3],inactive
same,RBA,[4],71%
same,RBA,[5],3.9%
same,Activity,[6],Antagonist
same,Activity,[7],Antagonist
same,Relative potency,[8],0.77
same,RBA,[9],23%
CC(=O)[C@H]1CC[C@H]2[C@@H]3CCC4=CC(=O)CC[C@]4(C)[C@H]3CC[C@]12C,RBA,[10],100%
same,Relative activity,[11],1
CC12C=CC(=O)C=C1[C@H]1C[C@H]1C1C2C=CC2(C)C1CC[C@@]21CCC(=O)O1 (stereo not given in full),RBA,[4],48%
same,RBA,[5],1.9%
same,Activity,[6],Antagonist
same,Activity,[12],inactive
same,Relative potency,[8],1.31
same,Activity,[13],inactive
same,RBA,[9],32%
CC12CCC(=O)C=C1C[C@@H](SC(=O)c1ccccc1)C1C2C=CC2(C)C1CC[C@@]21CCC(=O)O1 (stereo not given in full),Activity,[3],inactive
same,RBA,[4],18%
same,RBA,[14],25%
same,RBA,[15],11%
CC12C=CC(=O)C=C1CCC1C2C=CC2(C)C1C1CC1[C@@]21CCC(=O)O1 (stereo not given in full),RBA,[4],440%
same,RBA,[9],220%
CC12CCC(=O)C=C1CCC1C2C=CC2(C)C1C1CC1[C@@]21CCC(=O)O1 (stereo not given in full),RBA,[4],650%
same,RBA,[15],310%
CC12CCC(=O)C=C1C=CC1C2C=CC2(C)C1C1CC1[C@@]21CCC(=O)O1 (stereo not given in full),Activity,[3],inactive
same,RBA,[4],320%
same,RBA,[5],210%
same,RBA,[15],290%
CC12C=CC(=O)C=C1C[C@@H](SC(=O)c1ccccc1)C1C2C=CC2(C)C1CC[C@@]21CCC(=O)O1 (stereo not given in full),Activity,[3],inactive
same,RBA,[4],37%
same,Activity,[16],Agonist
same,RBA,[9],3.7%
CC12CCC(=O)C=C1CCC1C2C=CC2(C)C(O)CCC12 (stereo not given),relative binding affinity (RBA),[1],120
same,Relative activity,[2],0.7
C[C@]12CCC(=O)C=C1C=C[C@@H]1[C@@H]2CC[C@@]2(C)[C@H]1CC[C@@]21CCC(=O)O1,RBA,[4],2.9%
same,Activity,[6],Antagonist
same,Activity,[12],inactive
same,RBA,[9],1.7%
